Measurements: ChEMBL document CHEMBL1134817, “Mixed kappa agonists and mu agonists/antagonists as potential pharmacotherapeutics for cocaine abuse: synthesis and opioid receptor binding affinity of N-substituted derivatives of morphinan” (Bioorg Med Chem Lett, 2001)

Legend:
Mu-type opioid receptor = Mu-type opioid receptor (Cavia porcellus, UniProt P97266); test: Binding affinity towards Opioid receptor mu 1 in guinea pig brain membranes using [3H]DAMGO as radioligand; assay type: cell membranes, Membrane
Summary of the method: (§1)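 Competitive displacement binding on guinea pig brain membranes. Each receptor was labelled with its own tritiated radioligand: [³H]DAMGO (μ agonist) for μ, [³H]naltrindole (δ antagonist) for δ, and [³H]U69593 (κ agonist) for κ. The method follows an earlier protocol.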

[1] = biological target: T1, Kappa-type opioid receptor (Cavia porcellus, UniProt P41144); test: Binding affinity towards guinea pig Opioid receptor kappa 1 using radioligand [3H]U-69593; summary of the method: as §1
[2] = biological target: Opioid receptors; delta & kappa (Homo sapiens) (UniProt P41145+P41143); test: Selectivity ratio of kappa opioid receptor to that of delta opioid receptor in guinea pig brain membranes; assay type: cell membranes; conditions: Cavia porcellus; target entry is the homologue from another species
[3] = biological target: Opioid receptors; mu & kappa (Homo sapiens) (UniProt P41145+P35372); test: Selectivity ratio of kappa opioid receptor to that of mu opioid receptor in guinea pig brain membranes; assay type: cell membranes; conditions: Cavia porcellus; target entry is the homologue from another species
[4] = biological target: T1, Kappa-type opioid receptor; test: Binding affinity towards Opioid receptor kappa 1 in guinea pig brain membranes using [3H]U-69593 as radioligand; assay type: cell membranes, Membrane; summary of the method: as §1
[5] = Binding affinity towards Opioid receptor delta 1 in guinea pig brain membranes using [3H]naltrindole as radioligand

Chain of Opioid receptors; delta & kappa (Homo sapiens) (P41143 whole entry, looked up): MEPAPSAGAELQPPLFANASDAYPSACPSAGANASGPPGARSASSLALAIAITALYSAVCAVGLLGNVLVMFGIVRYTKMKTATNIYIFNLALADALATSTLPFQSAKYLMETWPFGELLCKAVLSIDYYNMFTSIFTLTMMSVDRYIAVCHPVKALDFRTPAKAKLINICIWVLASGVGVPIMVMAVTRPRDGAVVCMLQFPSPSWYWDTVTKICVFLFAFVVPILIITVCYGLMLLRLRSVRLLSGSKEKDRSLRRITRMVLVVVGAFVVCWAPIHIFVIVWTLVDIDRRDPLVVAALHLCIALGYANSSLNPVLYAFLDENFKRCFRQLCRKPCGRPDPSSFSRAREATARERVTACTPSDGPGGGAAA
Chain of Opioid receptors; delta & kappa (Homo sapiens) (P41145 whole entry, looked up): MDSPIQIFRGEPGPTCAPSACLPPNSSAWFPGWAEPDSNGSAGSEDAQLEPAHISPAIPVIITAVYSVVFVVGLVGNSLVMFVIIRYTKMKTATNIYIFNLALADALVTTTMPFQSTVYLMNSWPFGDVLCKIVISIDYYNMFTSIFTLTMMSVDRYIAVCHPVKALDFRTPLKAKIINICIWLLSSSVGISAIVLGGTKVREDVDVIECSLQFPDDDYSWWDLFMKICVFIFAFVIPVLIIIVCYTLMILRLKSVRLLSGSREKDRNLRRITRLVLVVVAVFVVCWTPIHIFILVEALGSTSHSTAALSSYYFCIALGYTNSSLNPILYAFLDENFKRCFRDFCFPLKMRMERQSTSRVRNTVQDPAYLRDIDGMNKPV
Chain of Mu-type opioid receptor (P97266 whole entry): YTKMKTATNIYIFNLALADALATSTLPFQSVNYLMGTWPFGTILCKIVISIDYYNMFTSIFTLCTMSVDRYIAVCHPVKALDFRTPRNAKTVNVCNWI
Chain of Opioid receptors; mu & kappa (Homo sapiens) (P35372 whole entry, looked up): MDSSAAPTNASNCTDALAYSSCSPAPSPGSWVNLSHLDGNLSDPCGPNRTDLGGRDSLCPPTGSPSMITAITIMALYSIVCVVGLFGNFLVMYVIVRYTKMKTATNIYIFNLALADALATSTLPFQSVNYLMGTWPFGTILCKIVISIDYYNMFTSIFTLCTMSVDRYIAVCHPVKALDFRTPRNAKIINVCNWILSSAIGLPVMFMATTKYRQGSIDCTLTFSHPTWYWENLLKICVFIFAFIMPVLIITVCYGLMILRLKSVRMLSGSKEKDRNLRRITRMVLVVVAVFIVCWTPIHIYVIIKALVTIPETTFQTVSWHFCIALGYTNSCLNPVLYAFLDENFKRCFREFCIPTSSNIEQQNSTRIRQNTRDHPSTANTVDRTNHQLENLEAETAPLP
Chain of Opioid receptors; mu & kappa (Homo sapiens) (P41145 whole entry, looked up): as the sequence (P41145 whole entry, looked up) above
T1 sequence (P41144 whole entry): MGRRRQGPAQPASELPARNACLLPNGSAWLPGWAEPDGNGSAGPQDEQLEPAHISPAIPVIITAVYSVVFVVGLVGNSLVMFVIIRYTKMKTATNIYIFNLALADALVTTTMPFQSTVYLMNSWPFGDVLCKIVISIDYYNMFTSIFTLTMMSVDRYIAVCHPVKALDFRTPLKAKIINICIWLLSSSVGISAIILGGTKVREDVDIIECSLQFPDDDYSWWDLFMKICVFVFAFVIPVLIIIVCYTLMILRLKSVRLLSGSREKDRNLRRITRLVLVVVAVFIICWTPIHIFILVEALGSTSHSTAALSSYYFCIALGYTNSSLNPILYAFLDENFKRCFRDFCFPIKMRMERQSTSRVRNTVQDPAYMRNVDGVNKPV

Row | Compound | Ki (Mu-type opioid receptor) [nM] | Ki [1] [nM] | Selectivity [2] | Selectivity [3] | Ki [4] [nM] | Ki [5] [nM]
1 | Oc1ccc2c(c1)C[C@@H]1[C@@H]3CCCC[C@]23CCN1CCC(F)(F)F | 2.3 | 1.3 | 21 | 2 |  | 
2 | CC(C)CN1CC[C@]23CCCC[C@H]2[C@H]1Cc1cc(O)ccc13 | 0.54 |  | 35 | 3 | 0.16 | 
3 | Oc1ccc2c(c1)C[C@@H]1[C@@H]3CCCC[C@]23CCN1C/C=C/I | 0.0048 | 0.037 | 730 | 0.13 |  | 
4 | COCCN1CC[C@]23CCCC[C@H]2[C@H]1Cc1cc(O)ccc13 | 0.11 | 0.094 | 6 | 1 |  | 
5 | Oc1ccc2c(c1)C[C@@H]1[C@@H]3CCCC[C@]23CCN1Cc1ccccc1 | 20 | 1.9 | 220 | 11 |  | 
6 | O=C(CCN1CC[C@]23CCCC[C@H]2[C@H]1Cc1cc(O)ccc13)c1ccccc1 | 0.43 | 9.9 | 2 | 0.04 |  | 
7 | Oc1ccc2c(c1)C[C@@H]1[C@@H]3CCCC[C@]23CCN1CCOc1ccccc1 | 0.92 | 15 | 2 | 0.06 |  | 
8 | Oc1ccc2c(c1)C[C@@H]1[C@@H]3CCCC[C@]23CCN1Cc1ccco1 | 0.54 | 0.13 | 65 | 4 |  | 
9 | Oc1ccc2c(c1)C[C@@H]1[C@@H]3CCCC[C@]23CCN1CCc1ccccc1 | 0.12 | 1.3 | 2 | 0.092 |  | 
10 | C#CCN1CC[C@]23CCCC[C@H]2[C@H]1Cc1ccc(O)cc13 | 0.0032 | 0.003 | 210 | 1 |  | 
11 | Oc1ccc2c(c1)[C@@]13CCCC[C@H]1[C@@H](C2)N(CC1CC1)CC3 [CYCLORPHAN] |  |  |  |  |  | 0.22
12 | CN1CC[C@]23CCCC[C@H]2[C@H]1Cc1ccc(O)cc13 [LEVORPHANOL] |  |  | 2 | 0.09 |  | 4.2
13 | O=C(CCN1CC[C@]23CCCC[C@H]2[C@H]1Cc1cc(O)ccc13)c1ccco1 | 0.28 | 7.9 | 5 | 0.035 |  | 
14 | Oc1ccc2c(c1)C[C@@H]1[C@@H]3CCCC[C@]23CCN1CC=CI | 0.42 | 0.65 | 51 | 0.6 |  | 
15 | CCOCCN1CC[C@]23CCCC[C@H]2[C@H]1Cc1cc(O)ccc13 | 0.26 |  | 16 | 0.8 | 0.33 | 
16 | N#CCCCN1CC[C@]23CCCC[C@H]2[C@H]1Cc1cc(O)ccc13 | 0.16 | 0.38 | 8 | 0.42 |  | 
17 | Oc1ccc2c(c1)C[C@@H]1[C@@H]3CCCC[C@]23CCN1CCC(O)c1ccccc1 (some centres undefined) | 21 | 57 | 2 | 0.4 |  | 
18 | Oc1ccc2c(c1)C[C@@H]1[C@@H]3CCCCC23CCN1CC1CCCC1 | 0.96 |  | 33 | 5 | 0.21 | 
19 | Oc1ccc2c(c1)[C@@]13CCCC[C@H]1[C@@H](C2)N(CC1CCC1)CC3 [BUTORPHAN] |  |  | 18 | 2 | 0.07 | 1.3
20 | Oc1ccc2c(c1)C[C@@H]1[C@@H]3CCCC[C@]23CCN1CCC(O)c1cccs1 (some centres undefined) | 4.1 | 25 | 4 | 0.2 |  | 
21 | C=CCN1CC[C@]23CCCC[C@H]2[C@H]1Cc1cc(O)ccc13 | 0.34 | 0.16 | 26 | 2 |  | 
22 | N#CCCN1CC[C@]23CCCC[C@H]2[C@H]1Cc1cc(O)ccc13 | 0.33 | 0.23 | 11 | 1.4 |  | 
23 | Oc1ccc2c(c1)C[C@@H]1[C@@H]3CCCCC23CCN1Cc1cccs1 | 1.5 | 0.32 | 160 | 5 |  | 
24 | Oc1ccc2c(c1)C[C@@H]1[C@@H]3CCCC[C@]23CCN1CCC(O)c1ccco1 (some centres undefined) | 4.2 | 12 | 2 | 0.35 |  | 
25 | Oc1ccc2c(c1)C[C@@H]1[C@@H]3CCCCC23CCN1CC1CCCCC1 | 18 |  | 46 | 12 | 1.5 | 
26 | Oc1ccc2c(c1)C[C@@H]1[C@@H]3CCCC[C@]23CCN1CCCF | 0.18 |  | 10 | 2 | 0.083 | 
27 | O=C(CCN1CC[C@]23CCCC[C@H]2[C@H]1Cc1cc(O)ccc13)c1cccs1 | 0.27 | 4.5 | 2 | 0.06 |  | 
